Measured values reported in ChEMBL document CHEMBL4145598, “Discovery and Development of 8-Substituted Cycloberberine Derivatives as Novel Antibacterial Agents against MRSA” (ACS Med Chem Lett, 2018).

Assays:
Assay type in all cases: functional
Staphylococcus aureus [1] = experiment: Antimicrobial activity against methicillin-resistant Staphylococcus aureus isolate 12-8 after 18 hrs by agar dilution assay; conditions: isolate 12-8, 18 h
Procedure, shortened: (§1)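 Drug-resistant S. aureus (MRSA/VISA) panel. It includes ATCC reference strains and clinical isolates from patients in Chinese hospitals. MIC was determined by standard methods and reported in μg/mL, with levofloxacin as the reference drug.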

Staphylococcus aureus [2] = experiment: Antimicrobial activity against methicillin-resistant Staphylococcus aureus ATCC-BAA-1708 after 18 hrs by agar dilution assay; conditions: ATCC-BAA-1708, 18 h; procedure, shortened: as §1
Staphylococcus aureus [3] = experiment: Antimicrobial activity against methicillin-sensitive Staphylococcus aureus isolate 13-17 after 18 hrs by agar dilution assay; conditions: isolate 13-17, 18 h
Staphylococcus aureus [4] = experiment: Antimicrobial activity against methicillin-sensitive Staphylococcus aureus ATCC 29213 after 18 hrs by agar dilution assay; conditions: ATCC 29213, 18 h
Staphylococcus hominis = experiment: Antimicrobial activity against Staphylococcus hominis ATCC 35982 after 18 hrs by agar dilution assay; conditions: ATCC 35982, 18 h
Staphylococcus aureus [5] = experiment: Antimicrobial activity against methicillin-resistant Staphylococcus aureus isolate 12-16 after 18 hrs by agar dilution assay; conditions: isolate 12-16, 18 h; procedure, shortened: as §1
Staphylococcus aureus [6] = experiment: Antimicrobial activity against methicillin-resistant Staphylococcus aureus ATCC 33591 after 18 hrs by agar dilution assay; conditions: ATCC 33591, 18 h; procedure, shortened: as §1
Staphylococcus aureus [7] = experiment: Antimicrobial activity against methicillin-resistant Staphylococcus aureus isolate 12-3 after 18 hrs by agar dilution assay; conditions: isolate 12-3, 18 h; procedure, shortened: as §1
[8] = test system: Staphylococcus epidermidis; experiment: Antimicrobial activity against methicillin-sensitive Staphylococcus epidermidis isolate 13-1 after 18 hrs by agar dilution assay; conditions: isolate 13-1, 18 h
[9] = test system: Staphylococcus epidermidis; experiment: Antimicrobial activity against methicillin-sensitive Staphylococcus epidermidis ATCC 12228 after 18 hrs by agar dilution assay; conditions: ATCC 12228, 18 h
Staphylococcus aureus [10] = experiment: Antimicrobial activity against vancomycin-intermediate Staphylococcus aureus ATCC 700699 after 18 hrs by agar dilution assay; conditions: ATCC 700699, 18 h
Procedure, shortened: (§2)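 MICs in μg/mL against drug-resistant S. aureus (MRSA/VISA) by standard methods, with levofloxacin as the reference drug. ATCC strains were used.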

Staphylococcus aureus [11] = experiment: Antimicrobial activity against methicillin-sensitive Staphylococcus aureus isolate 13-20 after 18 hrs by agar dilution assay; conditions: isolate 13-20, 18 h
Staphylococcus aureus [12] = experiment: Antimicrobial activity against vancomycin-intermediate Staphylococcus aureus ATCC 700698 after 18 hrs by agar dilution assay; conditions: ATCC 700698, 18 h; procedure, shortened: as §2
Staphylococcus aureus [13] = experiment: Antimicrobial activity against methicillin-resistant Staphylococcus aureus isolate 12-13 after 18 hrs by agar dilution assay; conditions: isolate 12-13, 18 h; procedure, shortened: as §1
Staphylococcus aureus [14] = experiment: Antimicrobial activity against methicillin-resistant Staphylococcus aureus isolate 13-23 after 18 hrs by agar dilution assay; conditions: isolate 13-23, 18 h; procedure, shortened: as §1
Staphylococcus aureus [15] = experiment: Antimicrobial activity against methicillin-sensitive Staphylococcus aureus isolate 15 after 18 hrs by agar dilution assay; conditions: isolate 15, 18 h
[16] = test system: Staphylococcus saprophyticus; experiment: Antimicrobial activity against Staphylococcus saprophyticus ATCC 15305 after 18 hrs by agar dilution assay; conditions: ATCC 15305, 18 h
Staphylococcus aureus [17] = experiment: Antimicrobial activity against methicillin-sensitive Staphylococcus aureus isolate 13-19 after 18 hrs by agar dilution assay; conditions: isolate 13-19, 18 h
Staphylococcus aureus [18] = experiment: Antimicrobial activity against methicillin-sensitive Staphylococcus aureus isolate 13-21 after 18 hrs by agar dilution assay; conditions: isolate 13-21, 18 h
Staphylococcus aureus [19] = experiment: Antimicrobial activity against methicillin-resistant Staphylococcus aureus isolate 13-18 after 18 hrs by agar dilution assay; conditions: isolate 13-18, 18 h; procedure, shortened: as §1

SMILES	MIC (Staphylococcus aureus [1]) [µg/mL]	MIC (Staphylococcus aureus [2]) [µg/mL]	MIC (Staphylococcus aureus [3]) [µg/mL]	MIC (Staphylococcus aureus [4]) [µg/mL]	MIC (Staphylococcus hominis) [µg/mL]	MIC (Staphylococcus aureus [5]) [µg/mL]	MIC (Staphylococcus aureus [6]) [µg/mL]	MIC (Staphylococcus aureus [7]) [µg/mL]	MIC [8] [µg/mL]	MIC [9] [µg/mL]	MIC (Staphylococcus aureus [10]) [µg/mL]	MIC (Staphylococcus aureus [11]) [µg/mL]	MIC (Staphylococcus aureus [12]) [µg/mL]	MIC (Staphylococcus aureus [13]) [µg/mL]	MIC (Staphylococcus aureus [14]) [µg/mL]	MIC (Staphylococcus aureus [15]) [µg/mL]	MIC [16] [µg/mL]	MIC (Staphylococcus aureus [17]) [µg/mL]	MIC (Staphylococcus aureus [18]) [µg/mL]	MIC (Staphylococcus aureus [19]) [µg/mL]
COc1ccc2c(c[n+]3c4c2ccc2c5c(cc(c24)CC3)OCO5)c1OCC(=O)c1ccc(C(F)(F)F)cc1.[Br-]	> 64	> 64	> 64	> 64	> 64	> 64	> 64	> 64	> 64	> 64	> 64	> 64	> 64	> 64	> 64	> 64	> 64	> 64	> 64	> 64
COc1ccc2c(c[n+]3c4c2ccc2c5c(cc(c24)CC3)OCO5)c1OCC(=O)c1ccccc1OC(F)(F)F.[Br-]	8	32	8	8	4	4	8	16	16	4	> 64	8	> 64	4	8	16	4	8	8	8
COc1ccc2c(c[n+]3c4c2ccc2c5c(cc(c24)CC3)OCO5)c1OCC(=O)C1CC1.[Br-]	> 64	> 64	> 64	> 64	> 64	> 64	> 64	> 64	> 64	> 64	> 64	> 64	> 64	> 64	> 64	> 64	> 64	> 64	> 64	> 64
COc1ccc(CNc2c(OC)ccc3c2c[n+]2c4c3ccc3c5c(cc(c34)CC2)OCO5)cc1.[Cl-]	–	–	–	–	8	–	–	–	64	8	> 64	–	16	–	–	–	16	–	–	–
COc1cccc(C(=O)COc2c(OC)ccc3c2c[n+]2c4c3ccc3c5c(cc(c34)CC2)OCO5)c1.[Br-]	16	64	4	16	64	8	4	16	8	16	> 64	8	> 64	8	16	32	8	4	16	4
COc1ccc2c(c[n+]3c4c2ccc2c5c(cc(c24)CC3)OCO5)c1NC(=O)C12CC3CC(CC(C3)C1)C2.[Cl-]	> 64	> 64	> 64	> 64	> 64	> 64	> 64	> 64	> 64	> 64	> 64	> 64	> 64	> 64	> 64	> 64	> 64	> 64	> 64	> 64
CCC(=O)COc1c(OC)ccc2c1c[n+]1c3c2ccc2c4c(cc(c23)CC1)OCO4.[Br-]	> 64	> 64	> 64	> 64	> 64	> 64	> 64	> 64	> 64	> 64	> 64	> 64	> 64	> 64	> 64	> 64	> 64	> 64	> 64	> 64
COc1ccc2c(c[n+]3c4c2ccc2c5c(cc(c24)CC3)OCO5)c1OCC(=O)c1ccc(F)cc1.[Br-]	8	64	16	64	32	16	8	8	8	8	> 64	16	> 64	8	8	8	32	8	8	16
COc1ccc2c(c[n+]3c4c2ccc2c5c(cc(c24)CC3)OCO5)c1NC(=O)CC1CCCC1.[Cl-]	8	4	8	8	8	8	8	8	8	8	4	8	64	16	8	8	32	8	8	8
